Active and inactive are the calls of the source. The calls are words filed in the database; no cut-off is given here.
What was measured:
Caco-2 [1] = experiment: Inhibition of HGF stimulated human Caco2 cells migration through matrigel membrane at 100 nM by staining based light microscopic analysis; type: functional
How it was run: (§1)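 Matrigel-coated invasion chamber inserts, 8 μm pore membrane, 0.5 mL of 2 × 10⁵ Caco-2 cells/mL; stimulated with HGF (100 or 500 ng/mL) or PMA (10 μM) with compound (100 nM or 10 μM); 48 h invasion at 37 °C, 5% CO2. Non-invading cells swabbed off, lower-surface cells Diff-Quik stained and counted by light microscopy; normalized to stimulated control; duplicates.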

[2] = Cytotoxicity against human Caco2 cells assessed as cell viability after 24 hrs by MTT assay; type: cell-based; settings: Caco-2 cells
How it was run: (§2)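 Cells seeded (Caco-2 8 × 10³/well, HT1080 12 × 10⁴/well), grown to 70% confluence, serum-starved 1 h, then exposed to compound at 0.1−200 μM (eight levels) serum-free for 24 h. MTT 0.5 mg/mL for 3 h at 37 °C, formazan dissolved in DMSO, OD 540 nm; viability as % of untreated. CC50 from sigmoidal fits; three experiments, triplicate wells.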

[3] = Cytotoxicity against human Caco2 cells assessed as inhibition of cell viability at 100 uM after 24 hrs by MTT assay; type: cell-based; settings: Caco-2 cells, read-out: INH; how it was run: as §2
[4] = Cytotoxicity against human HT1080 cells assessed as inhibition of cell viability at 100 uM after 24 hrs by MTT assay; type: cell-based; settings: HT-1080 cells, read-out: INH; how it was run: as §2
[5] = Cytotoxicity against human HT1080 cells assessed as cell viability after 24 hrs by MTT assay; type: cell-based; settings: HT-1080 cells; how it was run: as §2
[6] = target: Matrix metalloproteinase-9 (Homo sapiens, UniProt P14780); experiment: Inhibition of p-aminophenylmercuric acetate stimulated human recombinant MMP-9 using (7-methoxycoumarin-4-yl)-acetyl-pro-Leu-Gly-Leu-(3-(2,4-dinitrophenyl)-L-2,3-diaminopropionyl)-Ala-Arg-NH2 as substrate after 45 mins by fluorogenic assay
[7] = target: 72 kDa type IV collagenase (Homo sapiens, UniProt P08253); experiment: Inhibition of p-aminophenylmercuric acetate stimulated human recombinant MMP-2 using (7-methoxycoumarin-4-yl)-acetyl-pro-Leu-Gly-Leu-(3-(2,4-dinitrophenyl)-L-2,3-diaminopropionyl)-Ala-Arg-NH2 as substrate after 45 mins by fluorogenic assay
Caco-2 [8] = experiment: Inhibition of IL1beta/TNFalpha-stimulated MMP-2 secretion in human Caco2 cells at 10 uM after 24 hrs by densitometric analysis; type: functional, cell-based
How it was run: (§3)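 Near-confluent (~75%) Caco-2 switched to serum-free medium, pretreated 30 min with compound (10 μM, DMSO <1%), then TNF-α and IL-1β 10 ng/mL for 24 h at 37 °C. Cleared supernatants normalized by Bradford protein, run on 2% gelatin SDS-PAGE, Triton washed, developed 48 h at 37 °C in Tris pH 7.5/CaCl2 buffer, Coomassie stained; lysis bands quantified by densitometry as % of cytokine-only control.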

HT-1080 [9] = experiment: Induction of apoptosis in human HT1080 cells assessed as increase in necrotic cell population at 10 uM after 24 hrs by Annexin V FITC staining based flow cytometry; settings: ht-1080, 24 h
How it was run: (§4)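 Cells at 80% confluence in T25 flasks treated 24 h serum-free with compound (10 μM); vehicle-only controls. Cells washed in Hepes pH 7.4/NaCl/CaCl2 binding buffer, double-stained with Annexin V-FITC and propidium iodide 15 min at room temperature in dark, read by flow cytometry within 5 min; expressed as % of control fluorescence.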

Caco-2 [10] = experiment: Induction of nitrite release in human Caco2 cells at 200 uM after 24 hrs by Griess assay; type: functional, cell-based
How it was run: (§5)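 Compounds incubated 24 h with Caco-2 monolayers at 200 or 10 μM (n = 3). Supernatant nitrite read by Griess reaction (sulfanilamide 2% plus N-1-naphthylethylenediamine) at 4 °C, 45 min shaking, A540; nitrate measured after VCl3 reduction. Quantified against sodium nitrite/nitrate standards 3−200 μM; NOx = nitrite + nitrate.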

Caco-2 [11] = experiment: Induction of nitrate release in human Caco2 cells at 200 uM after 24 hrs by Griess assay; type: functional, cell-based; how it was run: as §5
HT-1080 [12] = experiment: Induction of apoptosis in human HT1080 cells assessed as increase in apoptotic cell population at 10 uM after 24 hrs by Annexin V FITC staining based flow cytometry; settings: ht-1080, 24 h; how it was run: as §4
Caco-2 [13] = experiment: Induction of apoptosis in human Caco2 cells assessed as increase in necrotic cell population at 10 uM after 24 hrs by Annexin V FITC staining based flow cytometry; settings: caco-2, 24 h; how it was run: as §4
Caco-2 [14] = experiment: Inhibition of PMA-stimulated human Caco2 cells migration through matrigel membrane at 10 uM after 48 hrs by light microscopic analysis; type: functional; settings: Caco-2, 48 h; how it was run: as §1
Caco-2 [15] = experiment: Inhibition of IL1beta/TNFalpha-stimulated MMP-9 secretion in human Caco2 cells at 10 uM after 24 hrs by densitometric analysis; type: functional, cell-based; how it was run: as §3
HT-1080 [16] = experiment: Inhibition of PMA-stimulated MMP-9 secretion in human HT1080 cells at 100 uM after 24 hrs by gelatin zymography; type: functional; settings: for inhibition at 100 µM: HT-1080, 24 h
How it was run: (§6)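 HT1080 at ~75% confluence switched to serum-free medium, pretreated 3 h with compound (100 μM; DMSO ≤0.1%), then PMA 10 μM for 24 h at 37 °C. Cleared supernatants loaded at equal protein on 2% gelatin SDS-PAGE, Triton washed, developed 48 h at 37 °C in Tris pH 7.5/CaCl2 buffer, Coomassie stained; gelatinolytic bands quantified by densitometry relative to stimulated control.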

Caco-2 [17] = experiment: Inhibition of HGF-stimulated human Caco2 cells invasion at 10 uM by light microscopic analysis; type: functional; how it was run: as §1
Caco-2 [18] = experiment: Induction of apoptosis in human Caco2 cells assessed as increase in apoptotic cell population at 10 uM after 24 hrs by Annexin V FITC staining based flow cytometry; settings: caco-2, 24 h; how it was run: as §4
HT-1080 [19] = experiment: Inhibition of PMA-stimulated MMP-2 secretion in human HT1080 cells at 100 uM after 24 hrs by gelatin zymography; type: functional, cell-based; how it was run: as §6
Caco-2 [20] = experiment: Induction of nitrite release in human Caco2 cells at 10 uM after 24 hrs by Griess assay; type: functional, cell-based; how it was run: as §5
Caco-2 [21] = experiment: Induction of nitrate release in human Caco2 cells at 10 uM after 24 hrs by Griess assay; type: functional, cell-based; how it was run: as §5
[22] = Cytotoxicity against human Caco2 cells assessed as inhibition of cell viability at 2.5 uM after 24 hrs by MTT assay; type: cell-based; settings: Caco-2 cells, read-out: INH; how it was run: as §2
[23] = Cytotoxicity against human Caco2 cells assessed as inhibition of cell viability at 12.5 uM after 24 hrs by MTT assay; type: cell-based; settings: Caco-2 cells, read-out: INH; how it was run: as §2

Sequence of Matrix metalloproteinase-9 (P14780 whole entry): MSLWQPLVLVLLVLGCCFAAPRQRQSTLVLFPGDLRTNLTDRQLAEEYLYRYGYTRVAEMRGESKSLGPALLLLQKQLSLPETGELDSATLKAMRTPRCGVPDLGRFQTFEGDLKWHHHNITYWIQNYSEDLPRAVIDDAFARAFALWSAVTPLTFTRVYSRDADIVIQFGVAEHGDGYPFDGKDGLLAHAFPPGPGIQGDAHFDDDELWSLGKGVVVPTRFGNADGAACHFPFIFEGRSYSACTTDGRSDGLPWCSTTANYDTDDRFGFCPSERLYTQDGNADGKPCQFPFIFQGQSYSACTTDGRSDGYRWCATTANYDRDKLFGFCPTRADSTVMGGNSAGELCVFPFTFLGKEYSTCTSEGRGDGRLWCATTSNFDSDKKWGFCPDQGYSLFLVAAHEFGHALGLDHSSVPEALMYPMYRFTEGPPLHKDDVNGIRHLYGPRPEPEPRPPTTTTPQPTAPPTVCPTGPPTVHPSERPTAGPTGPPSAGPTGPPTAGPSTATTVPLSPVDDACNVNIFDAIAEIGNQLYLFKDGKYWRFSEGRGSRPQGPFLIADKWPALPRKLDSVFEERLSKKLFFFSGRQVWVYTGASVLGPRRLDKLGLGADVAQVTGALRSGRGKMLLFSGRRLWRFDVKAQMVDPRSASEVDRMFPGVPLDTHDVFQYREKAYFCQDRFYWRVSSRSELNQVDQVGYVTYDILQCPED
Sequence of 72 kDa type IV collagenase (P08253 whole entry): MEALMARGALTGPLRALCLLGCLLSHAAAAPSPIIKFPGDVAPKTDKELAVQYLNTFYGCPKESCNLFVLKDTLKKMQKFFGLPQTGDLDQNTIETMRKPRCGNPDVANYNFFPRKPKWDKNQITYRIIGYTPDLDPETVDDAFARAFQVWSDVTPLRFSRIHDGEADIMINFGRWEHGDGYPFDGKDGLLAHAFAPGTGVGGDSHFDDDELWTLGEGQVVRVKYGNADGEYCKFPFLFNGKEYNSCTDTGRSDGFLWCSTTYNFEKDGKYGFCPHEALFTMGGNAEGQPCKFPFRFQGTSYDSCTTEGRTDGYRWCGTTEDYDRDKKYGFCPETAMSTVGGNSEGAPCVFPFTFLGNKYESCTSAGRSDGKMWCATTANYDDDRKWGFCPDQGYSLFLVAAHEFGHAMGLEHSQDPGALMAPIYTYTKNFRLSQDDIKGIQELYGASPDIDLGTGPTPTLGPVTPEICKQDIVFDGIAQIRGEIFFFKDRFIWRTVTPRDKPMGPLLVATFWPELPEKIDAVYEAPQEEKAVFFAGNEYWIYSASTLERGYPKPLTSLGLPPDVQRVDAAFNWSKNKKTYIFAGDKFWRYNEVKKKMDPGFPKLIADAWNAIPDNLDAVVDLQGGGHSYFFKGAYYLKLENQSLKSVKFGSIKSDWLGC

Row | SMILES | inhibition at 0.1 µM (Caco-2 [1]) | CC50 at 24 h [2] | CC50 at 24 h [5] | IC50 [6] | IC50 [7] | inhibition (Caco-2 [8]) | Activity (HT-1080 [9]) | Activity (Caco-2 [10]) | Activity (Caco-2 [11]) | Activity (HT-1080 [12]) | Activity (Caco-2 [13]) | inhibition (Caco-2 [15]) | inhibition at 100 µM (HT-1080 [16]) | Activity (Caco-2 [18]) | inhibition (HT-1080 [19]) | also measured
1 | O=C1NC(=O)C(c2ccc(Oc3ccccc3)cc2)(N2CCN(CCO)CC2)C(=O)N1 | 46.3% | > 100 µM | > 100 µM | – | – | – | – | – | – | – | – | – | – | – | – | cytotoxicity at 24 h, 100 µM [3]: 25%; cytotoxicity at 24 h, 100 µM [4]: 33%
2 | O=C1NC(=O)C(c2ccc(Oc3ccccc3)cc2)(N2CCC(CCO)CC2)C(=O)N1 | – | 25.2 µM | 30.1 µM | 12 nM | 10 nM | – | – | – | – | – | – | – | – | – | – | –
3 | CN(CCO)C1(c2ccc(Oc3ccccc3)cc2)C(=O)NC(=O)NC1=O | 34.4% | 76.5 µM | 78.5 µM | 145 nM | 24 nM | – | – | – | – | – | – | – | – | – | – | –
4 | O=C1NC(=O)C(c2ccc(Oc3ccccc3)cc2)(N(CCO[N+](=O)[O-])CCO[N+](=O)[O-])C(=O)N1 | 51.4% | > 100 µM | 72 µM | 91 nM | 328 nM | inactive | Non-toxic | Active | Active | Non-toxic | Non-toxic | Active | > 80% | Non-toxic | Active | inhibition at 10 µM (Caco-2 [14]): 43.3%; cytotoxicity at 24 h, 100 µM [3]: 6%; inhibition at 10 µM (Caco-2 [17]): 51%
5 | O=C1NC(=O)C(c2ccc(Oc3ccccc3)cc2)(N2CCC(CO)CC2)C(=O)N1 | 39% | 47.8 µM | 66.6 µM | 97 nM | 66 nM | – | – | – | – | – | – | – | – | – | – | –
6 | O=C1NC(=O)C(c2ccc(Oc3ccccc3)cc2)(N(CCO)CCO)C(=O)N1 | 51.2% | 8.2 µM | 6.8 µM | 26 nM | 3.8 nM | – | – | – | – | – | – | – | – | – | – | –
7 | O=C1NC(=O)C(c2ccc(Oc3ccccc3)cc2)(N2CCC(CO[N+](=O)[O-])CC2)C(=O)N1 | 35.8% | > 12.5 µM | 11.8 µM | 212 nM | 219 nM | inactive | Non-toxic | Active | Active | Non-toxic | Non-toxic | Active | > 80% | Non-toxic | Active | inhibition at 10 µM (Caco-2 [14]): 64.9%; Activity (Caco-2 [20]): inactive; Activity (Caco-2 [21]): inactive; cytotoxicity at 24 h, 2.5 µM [22]: 12%
8 | O=C1NC(=O)C(c2ccc(Oc3ccccc3)cc2)(N2CCCC(CO)C2)C(=O)N1 (stereo unspecified) | 55.3% | 33.1 µM | 46.4 µM | 6.2 nM | 15 nM | – | – | – | – | – | – | – | – | – | – | –
9 | O=C1NC(=O)C(c2ccc(Oc3ccccc3)cc2)(N2CCCC(CO[N+](=O)[O-])C2)C(=O)N1 (stereo unspecified) | 40.7% | > 12.5 µM | 8.1 µM | 104 nM | 179 nM | inactive | Non-toxic | Active | Active | Non-toxic | Non-toxic | Active | > 80% | Non-toxic | Active | Activity (Caco-2 [20]): inactive; cytotoxicity at 24 h, 12.5 µM [23]: 37%; Activity (Caco-2 [21]): inactive
10 | O=C1NC(=O)C(c2ccc(Oc3ccccc3)cc2)(N2CCN(CCO[N+](=O)[O-])CC2)C(=O)N1 | 34.8% | 26 µM | 12.8 µM | 92 nM | 149 nM | inactive | Non-toxic | Active | Active | Non-toxic | Non-toxic | Active | > 80% | Non-toxic | Active | –
11 | CN(CCO[N+](=O)[O-])C1(c2ccc(Oc3ccccc3)cc2)C(=O)NC(=O)NC1=O | 44.6% | > 100 µM | 48.5 µM | 47.6 nM | 53 nM | inactive | Non-toxic | Active | Active | Non-toxic | Non-toxic | Active | – | Non-toxic | Active | cytotoxicity at 24 h, 100 µM [3]: 28%; inhibition (HT-1080 [16]): Active; inhibition (Caco-2 [17]): inactive

Source: ChEMBL document CHEMBL2062484, “Design of barbiturate-nitrate hybrids that inhibit MMP-9 activity and secretion” (J Med Chem, 2012)
